KCC2 mod – KCC2 (human) Cl- transport modulation | Q9H2X9 | AID 1456 | B-score of Tl+ flux slope (higher = more flux/activation; lower = inhibition) at 10 µM | KCC2 cells, thallium flux FluoZin-2 fluorescence | actives 2.2% (n = 190,000);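 active = thallium flux slope and its plate-corrected score both differing from the plate sample mean at a set confidence after two filtering rounds, in either direction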;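 note: slope of fluorescence scaled to starting intensity during 10 to 20 s after thallium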
ROMK primary – modulators of human ROMK potassium channel. Tet-inducible ROMK, thallium flux fluorescence; actives lie on both sides. AID 1918. B-score at 10 µM. actives 2% (n = 130,000);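 active = signal ratio slope over the read window, or its plate-corrected B-score, at least 3 SD from the plate mean, either direction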;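 note: B-score of the F/F0 ratio slope over 7 to 12 s after thallium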
Target sequence (P48048 whole entry, looked up): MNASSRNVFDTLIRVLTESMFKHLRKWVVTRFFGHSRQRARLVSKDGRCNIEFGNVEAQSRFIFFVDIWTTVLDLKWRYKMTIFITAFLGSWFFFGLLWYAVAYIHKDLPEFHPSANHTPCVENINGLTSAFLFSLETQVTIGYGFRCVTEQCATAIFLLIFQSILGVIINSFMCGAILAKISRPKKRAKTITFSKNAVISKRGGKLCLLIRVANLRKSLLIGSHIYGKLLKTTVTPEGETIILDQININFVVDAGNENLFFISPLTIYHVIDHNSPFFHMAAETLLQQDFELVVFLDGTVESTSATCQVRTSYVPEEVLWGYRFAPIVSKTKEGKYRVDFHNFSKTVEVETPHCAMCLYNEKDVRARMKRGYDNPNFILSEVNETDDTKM
14-3-3 Bad PPI – disrupts binding of bovine 14-3-3 zeta to phospho-Bad peptide | P63103 | TR-FRET 14-3-3zeta/Dy647-pBad peptide displacement, 1 h | inhibition, % at 21.7 µM | actives 0.71% (n = 220,000) | AID 781;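 active = inhibition above about 70%, limit read from the data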
NCF1 inh – blocks human p47phox regulatory protein of NADPH oxidases. p47phox/p22phox peptide binding, fluorescence polarization, 2 h. inhibition, % at 24.7 µM. P14598. actives 0.53% (n = 220,000);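 active = inhibition above about 30%, limit read from the data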
WT yeast gro inh – growth inhibition of WT yeast, mitochondrial fusion screen | mitochondrial fusion phenotypic screen, WT strain | inhibition, % at 10 µM | actives 2.1% (n = 190,000) | AID 1362; in the data active = inhibition above about 58%; tested in S. cerevisiae
RBBP9 inhibitor – human RBBP9 hydrolase inhibition; O75884; recombinant RBBP9, FP-Rh probe fluorescence polarization; inhibition, % at 7.94 µM; actives 0.2% (n = 220,000); AID 1515;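 active = inhibition above the campaign mean of all tested compounds plus 3 SD, cut at about 14% in these data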
Target sequence (O75884 whole entry, looked up): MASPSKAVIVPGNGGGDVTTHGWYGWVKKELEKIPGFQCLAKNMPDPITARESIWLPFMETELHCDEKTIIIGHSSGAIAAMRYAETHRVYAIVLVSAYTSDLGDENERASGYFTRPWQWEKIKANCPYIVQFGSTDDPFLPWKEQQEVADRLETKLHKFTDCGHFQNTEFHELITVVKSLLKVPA
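Test system: recombinant human RBBP9; Timing: 30 min then 45 min, 25 °C; Detection: fluorescence polarization; Control set: RBBP9 with DMSO as uninhibited control, no-protein wells as full inhibition; Compound dosing: one concentration, 7.94 µM nominal, 0.794% DMSO; Probe or stimulus: FP-Rh activity-based probe, 375 nM before mixing.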
KCC2 sec1 – confirmation of human KCC2 transport modulators; shares compounds with KCC2 mod; HEK293-KCC2, thallium flux, FluoZin2 fluorescence; active compounds read high; actives 15% (n = 3,700); AID 1713; normalised thallium flux (F/F0 slope) at 10 µM;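 active = thallium flux slope above the same plate's solvent-only control mean plus 3 SD; inconclusive = the two replicate wells disagree; inactive = no significant difference from solvent-only control wells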
KCC2 bumet counter – thallium flux despite bumetanide block in KCC2 cells, secondary assay 3 | shares compounds with KCC2 mod | HEK293-KCC2 + bumetanide/ouabain, thallium flux FluoZin2; active compounds read high | normalized thallium flux at 10 µM | actives 49% (n = 3,700);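 active = thallium entry rate above the same plate's blocked-transporter control wells by more than 3 SD; inconclusive = the two repeat wells disagree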;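 note: raw slope of fluorescence over initial fluorescence between 10 and 20 s after thallium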
KCC2 secondary2 – confirmation of human KCC2 transport modulators; HEK293-KCC2, thallium flux FluoZin2 fluorescence; actives lie on both sides; F/F0 rise rate, 10–20 s post-thallium; actives 23% (n = 3,700); shares compounds with KCC2 mod; normalized thallium flux at 10 µM;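 active = thallium flux slope more than 3 SD above or below the plate's solvent-only control mean, mostly below; inconclusive = the two repeat wells disagreed; inactive = no significant shift from solvent-only controls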
HEK293 Tl flux – acts in parental HEK cells, KCC2 counter-screen; actives 46% (n = 3,700); shares compounds with KCC2 mod; thallium flux rate (normalised fluorescence) at 10 µM; HEK293 parental cells, thallium flux FluoZin2, ouabain; baseline-ratio fluorescence slope, 10–20 s after thallium;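 active = thallium flux rate significantly above the same plate's solvent-only control wells, beyond their mean plus 3 SD; inconclusive = the two replicate wells gave conflicting results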
KCC2 ouabain – confirmation of human KCC2 modulators with ouabain | HEK293-KCC2, thallium flux FluoZin2 fluorescence; bidirectional: low = inhibitor, high = activator | raw Tl+ flux slope (below DMSO = inhibition, above = activation) at 10 µM | actives 48% (n = 3,700) | shares compounds with KCC2 mod;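 active = thallium flux slope beyond 3 SD from same-plate DMSO control mean in most replicates, usually higher, sometimes lower; inconclusive = repeat tests gave conflicting results; inactive = no significant difference from controls in most replicates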;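 note: slope of initial-normalized fluorescence between seconds 10 and 20 after thallium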
HEK293 Tl flux2 – counter-screen for KCC2 modulators: effect in parental HEK293 cells. shares compounds with KCC2 mod. thallium flux FluoZin-2 fluorescence slope. thallium flux slope at 10 µM. actives 33% (n = 3,700). AID 1718;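 active = thallium flux slope above the same plate's solvent-control mean plus 3 SD in both duplicate wells; inconclusive = duplicate wells that disagreed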;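 note: run without ouabain in cells lacking the KCC2 cotransporter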
Large screens that a line does not name were inactive (follow-up assays come after a bar, where shown). Most compounds without a hit are left out; they make up all but 5.8% or so of the library.

Cc1ccc(CNC(=O)Cc2noc3ccccc23)cc1	none
CCn1c(-c2ccccc2)c(C(=O)CCl)c2ccccc21	KCC2 mod -4.3 | KCC2 sec1 inactive | KCC2 bumet counter 0.0028 | KCC2 secondary2 inactive | HEK293 Tl flux 0.0049 | KCC2 ouabain 0.017 | HEK293 Tl flux2 0.008
CN(C(=O)Cn1nnc(-c2cccnc2)n1)C1CCCCC1	none (no result: KCC2 mod, ROMK primary, WT yeast gro inh)
COCc1c(C(=O)OC)nnn1-c1ccc(C(F)(F)F)cc1[N+](=O)[O-]	none
CC(=O)N/N=C/C1=CCC2CC1C2(C)C (stereo unspecified)	none
CCN=C(Nc1ccc2c(c1)OCO2)SC1CC(=O)N(c2ccc(OC)cc2)C1=O (stereo unspecified)	none (no result: ROMK primary)
O=C(CCS(=O)(=O)Cc1ccccc1)Nc1nc2c(s1)CCCC2	none (no result: KCC2 mod) | KCC2 sec1 inactive | KCC2 bumet counter inactive | KCC2 secondary2 0.022 | HEK293 Tl flux inactive | KCC2 ouabain inconclusive | HEK293 Tl flux2 inactive
CCOc1ccc(N(C(C)C(=O)Nc2ccc(OC)cc2)S(C)(=O)=O)cc1 (stereo unspecified)	KCC2 mod -5.01 (no result: ROMK primary) | KCC2 sec1 inactive | KCC2 bumet counter inactive | KCC2 secondary2 inactive | HEK293 Tl flux inactive | KCC2 ouabain inactive | HEK293 Tl flux2 inactive
CCOC(=O)Cn1c(CN2CCN(C(c3ccccc3)c3ccccc3)CC2)nc2c1c(=O)n(C)c(=O)n2C	none (no result: ROMK primary)
O=C(CSc1nnc(CNc2ccccc2)o1)c1ccc2c(c1)OCCO2	KCC2 mod -4.4 | KCC2 sec1 inactive | KCC2 bumet counter inconclusive | KCC2 secondary2 0.024 | HEK293 Tl flux inactive | KCC2 ouabain inconclusive | HEK293 Tl flux2 inactive
Cc1cccc(N(CC(N)=O)C2SC(=O)N(c3ccccc3)C2=O)c1 (stereo unspecified)	none (no result: KCC2 mod)
CC(C)c1ccc(/C=N/NC(=O)c2ccccc2Cl)cc1	KCC2 mod -4.4 (no result: ROMK primary) | KCC2 sec1 inactive | KCC2 bumet counter inactive | KCC2 secondary2 0.024 | HEK293 Tl flux inactive | KCC2 ouabain inconclusive | HEK293 Tl flux2 inactive
O=C(Nc1ccc(Oc2ccc(C(=O)O)c(C(=O)O)c2)cc1)c1cccs1	none
COC(=O)c1ccc2c(=O)n(-c3ccc(OC)cc3)c(=S)[nH]c2c1	KCC2 mod 8.2 | KCC2 sec1 inactive | KCC2 bumet counter 0.02 | KCC2 secondary2 inactive | HEK293 Tl flux 0.012 | KCC2 ouabain inconclusive | HEK293 Tl flux2 inactive
Cc1nc2c(-c3ccc(Cl)cc3)c(C)[nH]n2c(=O)c1Cc1ccccc1	KCC2 mod 4.91 | KCC2 sec1 inactive | KCC2 bumet counter 0.0129 | KCC2 secondary2 inconclusive | HEK293 Tl flux 0.0121 | KCC2 ouabain inconclusive | HEK293 Tl flux2 0.0118
O=C1/C(=C/c2ccc(Cl)cc2)NC(=S)N1Cc1cccnc1	KCC2 mod 5.23 (no result: ROMK primary) | KCC2 sec1 inactive | KCC2 bumet counter 0.00881 | KCC2 secondary2 inactive | HEK293 Tl flux 0.0102 | KCC2 ouabain inactive | HEK293 Tl flux2 inactive
Cc1ccc(C(=O)COc2cc(C)nc3nncn23)cc1	none (no result: WT yeast gro inh)
O=C(CSc1ccc(-c2ccccc2)nn1)Nc1ccc2c(c1)OCCO2	KCC2 mod -6.19 | KCC2 sec1 inactive | KCC2 bumet counter inactive | KCC2 secondary2 0.0222 | HEK293 Tl flux inactive | KCC2 ouabain 0.014 | HEK293 Tl flux2 inactive
O=C(N/N=C1\CCCc2ccccc21)c1cccc([N+](=O)[O-])c1	KCC2 mod 4.4 | KCC2 sec1 inconclusive | KCC2 bumet counter 0.023 | KCC2 secondary2 inactive | HEK293 Tl flux 0.012 | KCC2 ouabain inactive | HEK293 Tl flux2 0.012
C=CCn1c(SCC(N)=O)nc2scc(-c3ccc(C)o3)c2c1=O	KCC2 mod 37 | KCC2 sec1 inactive | KCC2 bumet counter 0.028 | KCC2 secondary2 0.047 | HEK293 Tl flux 0.037 | KCC2 ouabain 0.042 | HEK293 Tl flux2 0.035
COc1ccc2[nH]c(=O)c(CN(CC3CCCO3)C(=O)Nc3ccccc3OC)cc2c1 (stereo unspecified)	none (no result: ROMK primary)
CN1/C(=C/C(=O)c2nc(S(C)(=O)=O)ncc2Cl)C(C)(C)c2ccccc21	KCC2 mod -7.2 (no result: ROMK primary) | KCC2 sec1 inactive | KCC2 bumet counter inconclusive | KCC2 secondary2 0.022 | HEK293 Tl flux inconclusive | KCC2 ouabain 0.013 | HEK293 Tl flux2 inactive
CCCCC(=O)NC(=O)NC(c1ccccc1)c1ccccc1	none (no result: KCC2 mod, ROMK primary, WT yeast gro inh)
O=C(CCCN1C(=O)C2CCCCN2C1=O)N1CCN(c2ccc([N+](=O)[O-])cc2)CC1 (stereo unspecified)	none (no result: KCC2 mod)
CCOC(=O)c1c(-c2cccs2)csc1NC(C)=O	none
CCOC(=O)c1ccc(NC(=O)c2nn(C)cc2Br)cc1	none (no result: KCC2 mod)

Bioassay records: PubChem, several laboratories
